# Source: ChEMBL document CHEMBL1671691 (Antimicrob Agents Chemother, 2010)
# Legend:
# Influenza A virus [1] = experiment: Antiviral activity against Influenza A virus (A/Illinois/10/2009(H1N1)) harboring neuraminidase H275Y mutant infected in MDCK cells from Mill Hill assessed as inhibition of viral replication after 3 days by microscopic analysis using crystal violet stain; type: functional
# Influenza A virus [2] = experiment: microbe, parasite or virus in culture; conditions: (A/Wuhan/395/1995-like (H3N2)), MDCK, 72 h
# Influenza B virus [3] = experiment: microbe, parasite or virus in culture; conditions: (B/Rochester/01/2001), MDCK, 72 h
# Influenza A virus [4] = experiment: Antiviral activity against adamantane-resistant zanamivir-,oseltamivir-susceptible Influenza A virus (A/pdm/California/07/2009 (H1N1)) harboring M2 V28I, S31N mutant infected in MDCK cells assessed as inhibition of viral replication after 3 days by microscopic analysis using crystal violet stain; type: functional, organism-based, A/California/07/2009(H1N1)
# Procedure, shortened: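 Plaque reduction on confluent MDCK-ATCC monolayers: pretitrated virus (15–45 plaques per well) adsorbed 1 h at 37°C without drug, then washed with PBS. Agarose overlay (0.8%, in MEM) with drug added, 3 days at 37°C. Cells fixed with 70% ethanol, stained with crystal violet, plaques counted. EC50 from curve fitting, averaged over three separate experiments in duplicate, ± SD.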
# Influenza B virus [5] = experiment: microbe, parasite or virus in culture; conditions: B/New York/22/2008, MDCK, 72 h
# Influenza A virus [6] = experiment: Antiviral activity against oseltamivir-susceptible zanamivir-, adamantane-resistant Influenza A virus (A/Texas/12/2007 (clone)(H3N2)) harboring neuraminidase E119I mutant and harboring M2 S31N mutant infected in MDCK cells assessed as inhibition of viral replication after 3 days by microscopic analysis using crystal violet stain; type: functional, organism-based, Influenza A virus (A/Texas/12/2007(H3N2))
# Influenza A virus [7] = experiment: Antiviral activity against oseltamivir-susceptible zanamivir-, adamantane-resistant Influenza A virus (A/Wuhan/395/1995-like (H3N2)) harboring neuraminidase E119V mutant infected in MDCK cells assessed as inhibition of viral replication after 3 days by microscopic analysis using crystal violet stain; type: functional, organism-based
smiles,measurement,setting,value
NC(=O)c1nc(F)cnc1O [FAVIPIRAVIR],log10FFU,Influenza A virus [1],5.03
same,EC50,Influenza A virus [2],5.99 µM
same,EC50,Influenza B virus [3],1.4 µM
same,EC50,Influenza A virus [4],1.4 µM
same,EC50,Influenza B virus [5],5.3 µM
same,EC50,Influenza A virus [6],3.95 µM
same,EC50,Influenza A virus [7],5.41 µM
